Assays:
Mus musculus [1] = test: Percent increase in life span of mice bearing L1210 ascites cells compared to control (in vivo); format: functional
Method in brief: (§1)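 BDF1 female mice (18-20 g), groups of six, implanted ip with 10^5 L1210 ascites cells. On day 1 (24 h later), a single ip injection of test agent at 200 mg/kg, alone or with cyclophosphamide at 100 mg/kg, as a solution or suspension in 5% Tween 80 in normal saline, pH 4. Acetals were heated at 80 °C for 2 h just before injection. Vehicle-only controls were run. Deaths were recorded daily. %ILS = (mean treated life span − mean control)/mean control × 100, with survivors capped at 30 days. Survival was scored as the percent of each group alive 50 days after day 1.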

Mus musculus [2] = test: Percent animals surviving 50 days from day 1 (in vivo); format: functional; method in brief: as §1

CCOC(CCP(=O)(OCC)OCC)OCC was tested. Which ILC (Mus musculus [1]) did it give?
Its ILC is 204%.

What about the Cures (Mus musculus [2]) of the same compound?
Its Cures is 83%.

How did the ILC (Mus musculus [1]) turn out when CCOP(=O)(CC=O)OCC was run?
The ILC was 180%.

And the Cures (Mus musculus [2])?
The Cures was 67%.

CCOP(=O)(CCC=O)c1ccccc1 (stereo not given) was tested. Which ILC (Mus musculus [1]) did it give?
The ILC was 175%.

What about the Cures (Mus musculus [2]) of the same compound?
The Cures was 83%.

How did the ILC (Mus musculus [1]) turn out when CCOC(CCP(=O)(OCC)c1ccccc1)OCC (stereo not given) was run?
Its ILC is 166%.

And the Cures (Mus musculus [2])?
The Cures was 50%.

For Cc1ncc(CO)c(C=O)c1O [PYRIDOXAL], which ILC (Mus musculus [1]) is on record?
Its ILC is 164%.

What about the Cures (Mus musculus [2]) of the same compound?
Its Cures is 33%.

— ChEMBL document CHEMBL1121408, “Cyclophosphamide potentiation and aldehyde oxidase inhibition by phosphorylated aldehydes and acetals” (J Med Chem, 1980)
